Test results taken from ChEMBL document CHEMBL4033702, “Challenges in the development of an M4 PAM preclinical candidate: The discovery, SAR, and in vivo characterization of a series of 3-aminoazetidine-derived amides” (Bioorg Med Chem Lett, 2017).
Where “and” joins values, the source holds several entries; their conditions need not be identical. Identical values can stand only once.

Tests used:
[1] = molecular target: T1, Muscarinic acetylcholine receptor M4 (Homo sapiens) (UniProt P08173); experiment: Positive allosteric modulation of human M4 receptor expressed in CHO cells co-expressing Gqi5 assessed as increase in acetylcholine-induced calcium mobilization relative to acetylcholine; assay type: functional, cell-based
T1 sequence (whole entry): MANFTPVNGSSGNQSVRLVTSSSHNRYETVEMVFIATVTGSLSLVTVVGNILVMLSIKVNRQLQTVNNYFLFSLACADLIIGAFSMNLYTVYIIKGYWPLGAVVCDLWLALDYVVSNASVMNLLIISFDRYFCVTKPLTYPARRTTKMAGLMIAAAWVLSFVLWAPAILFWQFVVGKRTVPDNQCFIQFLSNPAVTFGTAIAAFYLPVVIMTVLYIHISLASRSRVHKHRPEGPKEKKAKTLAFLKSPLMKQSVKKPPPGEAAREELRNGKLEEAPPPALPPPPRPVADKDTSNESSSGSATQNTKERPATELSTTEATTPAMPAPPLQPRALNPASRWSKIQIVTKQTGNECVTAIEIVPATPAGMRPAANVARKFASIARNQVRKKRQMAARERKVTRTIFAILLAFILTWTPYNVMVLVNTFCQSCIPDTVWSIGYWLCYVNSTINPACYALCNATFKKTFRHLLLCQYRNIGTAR
Outline: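 Calcium mobilization in CHO cells stably co-expressing hM4 and Gqi5, tested in the presence of a fixed EC20 concentration of acetylcholine. Values are means of three independent experiments, each run in triplicate.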

[2] = molecular target: T2, Muscarinic acetylcholine receptor M4 (Homo sapiens, UniProt P08173); experiment: Positive allosteric modulation of human M4 receptor expressed in CHO cells co-expressing Gqi5 assessed as increase in acetylcholine-induced calcium mobilization
T2 sequence (P08173 whole entry): T1 sequence (whole entry)

[3] = Brain to plasma permeability coefficient, Kp of the compound in Sprague-Dawley rat administered as iv cassette dose measured at 0.25 hrs post dose; assay type: ADME, organism-based; conditions: for Kp at 0.25 h: Sprague-Dawley, brain and plasma; for Kp: brain, 0.25 h
[4] = Clearance in Sprague-Dawley rat; assay type: ADME; conditions: in vivo
Outline: (§1)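 IV and PO pharmacokinetics in male Sprague-Dawley rats, n = 1–3. The oral dose was a 2–3 mg/kg solution. Plasma clearance, Vss and oral bioavailability were determined.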

[5] = system: Rattus norvegicus; experiment: Reversal of amphetamine-induced hyperlocomotion in Sprague-Dawley rat at 10 mg/kg, po pretreated 30 mins post habituation in the chamber followed by amphetamine injection after 30 mins measured after 60 mins; assay type: functional
Outline: (§2)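 Male Sprague-Dawley rats, n = 6–24 per dose group, were habituated in the chamber for 30 min. The compound or vehicle (10% tween-80 in water, v/v) was then given orally. Amphetamine 0.75 mg/kg was injected subcutaneously 30 min later. Total ambulations over t = 60–120 min gave % reversal of AHL, reported as mean ± SEM.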

[6] = molecular target: T3, Muscarinic acetylcholine receptor M2 (Homo sapiens, UniProt P08172); experiment: Activity at human M2 receptor assessed as increase in acetylcholine-induced calcium mobilization; assay type: functional
T3 sequence (P08172 whole entry): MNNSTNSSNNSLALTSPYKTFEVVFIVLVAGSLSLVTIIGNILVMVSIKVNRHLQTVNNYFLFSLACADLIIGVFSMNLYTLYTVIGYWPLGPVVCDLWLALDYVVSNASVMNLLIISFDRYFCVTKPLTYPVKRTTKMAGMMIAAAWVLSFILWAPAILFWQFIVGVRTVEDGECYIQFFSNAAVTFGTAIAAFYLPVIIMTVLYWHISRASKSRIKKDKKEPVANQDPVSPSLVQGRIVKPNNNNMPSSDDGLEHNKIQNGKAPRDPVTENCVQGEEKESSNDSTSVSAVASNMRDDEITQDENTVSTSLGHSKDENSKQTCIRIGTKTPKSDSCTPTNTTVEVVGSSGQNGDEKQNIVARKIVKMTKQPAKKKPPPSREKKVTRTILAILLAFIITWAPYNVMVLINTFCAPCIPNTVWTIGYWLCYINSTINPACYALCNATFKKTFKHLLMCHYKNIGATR

[7] = Elimination half-life in Sprague-Dawley rat; assay type: ADME; conditions: in vivo, read-out: beta t1/2 (converted)
[8] = species on record: Rattus norvegicus; experiment: Drug metabolism in Sprague-Dawley rat assessed as aldehyde oxidase-mediated metabolism at alpha to 4-pryidyl nitrogen; assay type: ADME
[9] = molecular target: Cytochrome P450 2D6 (Homo sapiens, UniProt P10635); experiment: Inhibition of CYP2D6 (unknown origin); assay type: ADME
[10] = Volume of distribution at steady state in Sprague-Dawley rat; assay type: ADME; conditions: in vivo, read-out: Vdss; outline: as §1
[11] = molecular target: T4, Muscarinic acetylcholine receptor M2 (Homo sapiens) (UniProt P08172); experiment: Activity at human M2 receptor assessed as increase in acetylcholine-induced calcium mobilization relative to acetylcholine; assay type: functional
T4 sequence (whole entry): T3 sequence (P08172 whole entry)

[12] = system: Rattus norvegicus; experiment: Reversal of amphetamine-induced hyperlocomotion in Sprague-Dawley rat at 30 mg/kg, po pretreated 30 mins post habituation in the chamber followed by amphetamine injection after 30 mins measured after 60 mins; assay type: functional; outline: as §2
[13] = molecular target: Cytochrome P450 2C9 (Homo sapiens, UniProt P11712); experiment: Inhibition of CYP2C9 (unknown origin); assay type: ADME
[14] = system: Rattus norvegicus; experiment: Reversal of amphetamine-induced hyperlocomotion in Sprague-Dawley rat at 56.6 mg/kg, po pretreated 30 mins post habituation in the chamber followed by amphetamine injection after 30 mins measured after 60 mins; assay type: functional; conditions: in the assay text read “1 mg/kg” for “56.6 mg/kg”; outline: as §2
[15] = system: Rattus norvegicus; experiment: Reversal of amphetamine-induced hyperlocomotion in Sprague-Dawley rat at 3 mg/kg, po pretreated 30 mins post habituation in the chamber followed by amphetamine injection after 30 mins measured after 60 mins; assay type: functional; outline: as §2
[16] = system: MDR1; experiment: Efflux ratio of permeability in MDCK2-MDR1 cells; assay type: ADME, cell-based, Canis lupus familiaris; conditions: dog, MDCK-MDR1
[17] = molecular target: T5, Cytochrome P450 1A2 (Homo sapiens, UniProt P05177); experiment: Inhibition of CYP1A2 (unknown origin); assay type: ADME
T5 sequence (P05177 whole entry): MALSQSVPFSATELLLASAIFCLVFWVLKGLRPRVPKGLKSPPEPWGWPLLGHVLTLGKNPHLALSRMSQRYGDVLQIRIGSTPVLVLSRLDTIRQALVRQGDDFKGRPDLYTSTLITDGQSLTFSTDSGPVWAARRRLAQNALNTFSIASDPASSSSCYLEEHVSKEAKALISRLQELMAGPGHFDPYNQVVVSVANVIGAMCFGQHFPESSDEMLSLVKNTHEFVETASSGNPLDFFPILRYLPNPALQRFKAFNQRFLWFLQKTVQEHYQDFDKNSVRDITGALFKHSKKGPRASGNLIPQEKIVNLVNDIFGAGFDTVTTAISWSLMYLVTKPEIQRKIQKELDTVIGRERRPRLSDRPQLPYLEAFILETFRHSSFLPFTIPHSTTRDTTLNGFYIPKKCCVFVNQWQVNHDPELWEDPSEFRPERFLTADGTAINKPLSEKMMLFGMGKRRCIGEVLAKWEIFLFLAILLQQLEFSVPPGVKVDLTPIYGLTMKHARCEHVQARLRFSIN

[18] = molecular target: Cytochrome P450 3A4 (Homo sapiens, UniProt P08684); experiment: Inhibition of CYP3A4 (unknown origin); assay type: ADME
[19] = Ratio of unbound brain to plasma concentration in Sprague-Dawley rat administered as iv cassette dose measured at 0.25 hrs post dose; assay type: ADME, organism-based

Sequence of Cytochrome P450 3A4 (P08684 whole entry): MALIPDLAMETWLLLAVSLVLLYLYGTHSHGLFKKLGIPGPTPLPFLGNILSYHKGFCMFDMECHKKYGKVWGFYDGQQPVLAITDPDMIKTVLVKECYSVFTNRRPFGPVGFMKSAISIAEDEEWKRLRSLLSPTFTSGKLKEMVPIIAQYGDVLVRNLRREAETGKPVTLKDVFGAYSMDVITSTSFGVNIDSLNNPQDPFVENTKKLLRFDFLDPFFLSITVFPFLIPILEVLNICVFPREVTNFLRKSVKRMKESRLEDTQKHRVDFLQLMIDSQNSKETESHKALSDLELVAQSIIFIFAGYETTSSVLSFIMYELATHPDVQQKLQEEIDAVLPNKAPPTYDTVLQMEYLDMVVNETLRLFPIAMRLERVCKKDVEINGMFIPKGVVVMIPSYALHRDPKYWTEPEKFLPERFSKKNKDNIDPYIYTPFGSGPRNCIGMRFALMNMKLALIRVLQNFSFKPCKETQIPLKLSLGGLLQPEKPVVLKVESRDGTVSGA
Sequence of Cytochrome P450 2D6 (P10635 whole entry): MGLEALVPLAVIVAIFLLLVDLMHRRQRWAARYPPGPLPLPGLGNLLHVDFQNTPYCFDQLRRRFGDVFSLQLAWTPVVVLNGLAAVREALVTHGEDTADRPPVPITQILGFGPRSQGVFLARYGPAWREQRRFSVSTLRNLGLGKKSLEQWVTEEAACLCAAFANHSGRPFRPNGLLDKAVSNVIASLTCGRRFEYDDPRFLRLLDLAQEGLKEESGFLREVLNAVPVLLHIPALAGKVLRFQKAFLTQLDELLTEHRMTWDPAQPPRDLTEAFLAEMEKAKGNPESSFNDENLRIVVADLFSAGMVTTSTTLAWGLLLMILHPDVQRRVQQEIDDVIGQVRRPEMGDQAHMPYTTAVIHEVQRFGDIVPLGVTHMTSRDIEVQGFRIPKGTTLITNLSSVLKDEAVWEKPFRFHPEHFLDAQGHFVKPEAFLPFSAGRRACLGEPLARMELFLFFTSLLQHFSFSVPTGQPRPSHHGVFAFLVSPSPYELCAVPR
Sequence of Cytochrome P450 2C9 (P11712 whole entry): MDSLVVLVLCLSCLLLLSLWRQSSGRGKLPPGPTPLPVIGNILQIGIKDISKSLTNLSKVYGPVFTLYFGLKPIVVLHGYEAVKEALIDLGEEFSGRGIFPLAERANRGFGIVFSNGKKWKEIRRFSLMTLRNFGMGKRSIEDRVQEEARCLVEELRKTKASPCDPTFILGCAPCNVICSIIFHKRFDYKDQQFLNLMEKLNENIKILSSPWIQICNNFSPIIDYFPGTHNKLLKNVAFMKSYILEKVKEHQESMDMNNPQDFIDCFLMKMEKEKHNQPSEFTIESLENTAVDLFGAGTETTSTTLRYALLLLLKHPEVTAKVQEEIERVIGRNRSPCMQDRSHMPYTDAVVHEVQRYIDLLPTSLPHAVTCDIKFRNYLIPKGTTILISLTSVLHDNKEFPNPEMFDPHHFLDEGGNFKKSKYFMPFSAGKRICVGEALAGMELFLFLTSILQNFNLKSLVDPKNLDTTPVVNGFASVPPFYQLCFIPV

| SMILES | %max [1] | EC50 [2] | other results |
| --- | --- | --- | --- |
| Cc1nnc2sc(C(=O)NC3CN(c4ccc(S(=O)(=O)C(F)F)cc4)C3)c(N)c2c1C | 75% | 325 nM | – |
| Cc1nnc2sc(C(=O)NC3CN(c4cccnc4)C3)c(N)c2c1C | 96% | 34 nM and 33.1 nM | Kp at 0.25 h [3]: < 0.05 |
| Cc1nnc2sc(C(=O)NC3CN(c4ccc(F)c(F)c4)C3)c(N)c2c1C | 84% | 28.8 nM and 30 nM | clearance [4]: 4.4 mL/min/kg |
| Cc1nnc2sc(C(=O)NCc3ccc(S(=O)(=O)C(F)(F)F)cc3)c(N)c2c1C | – | – | Activity [5]: 62% |
| Cc1nnc2sc(C(=O)NC3CN(c4cncnc4)C3)c(N)c2c1C | 89% | 41 nM and 38.9 nM | Kp at 0.25 h [3]: < 0.05 |
| Cc1nnc2sc(C(=O)NC3CN(C(=O)Oc4ccccc4)C3)c(N)c2c1C | 96% | 23 nM | EC50 [6]: 2650 nM; half-life [7]: < 0.5 h |
| COc1cncc(N2CC(NC(=O)c3sc4nnc(C)c(C)c4c3N)C2)c1 | 88% | 17 nM | Kp [3]: < 0.05 |
| Cc1nnc2sc(C(=O)NC3CN(c4cncc(F)c4)C3)c(N)c2c1C | 90% | 16 nM | – |
| Cc1nnc2sc(C(=O)NC3CN(c4ccncc4Cl)C3)c(N)c2c1C | 86% | 8 nM | Drug metabolism [8]: Metabolite_Detected |
| Cc1nnc2sc(C(=O)NC3CN(c4cnccn4)C3)c(N)c2c1C | 80% | 78 nM and 74.1 nM | Kp at 0.25 h [3]: < 0.05 |
| Cc1nnc2sc(C(=O)NC3CN(c4ccnc(Cl)c4)C3)c(N)c2c1C | 87% | 185 nM | – |
| Cc1nnc2sc(C(=O)NC3CN(c4ccc(S(=O)(=O)C(F)(F)F)cc4)C3)c(N)c2c1C | 86% | 934 nM | – |
| Cc1nnc2sc(C(=O)NC3CN(c4ccc(C(F)(F)F)nc4)C3)c(N)c2c1C | 75% | 76 nM | IC50 [9]: > 30000 nM; Vd [10]: 0.89 L/kg; %max [11]: 43%; Activity [5]: 55%; clearance [4]: 8.8 mL/min/kg; Kp [3]: 0.12; Activity [12]: 55 - 56%; EC50 [6]: 960 nM; IC50 [13]: > 30000 nM; Activity [14]: 44%; Activity [15]: 48%; efflux ratio [16]: 8.5; IC50 [17]: > 30000 nM; IC50 [18]: > 30000 nM; K(p,uu,brain) [19]: 0.33; half-life [7]: 1.3 h |
| Cc1nnc2sc(C(=O)NC3CN(C(=O)c4ccncc4)C3)c(N)c2c1C | 85% | 179 nM | clearance [4]: 3.1 mL/min/kg; Kp [3]: 0.03; EC50 [6]: > 10000 nM; efflux ratio [16]: 96; K(p,uu,brain) [19]: 0.37 |
| Cc1nnc2sc(C(=O)NC3CN(c4cccnc4F)C3)c(N)c2c1C | 82% | 29 nM | – |
| Cc1nnc2sc(C(=O)NC3CN(c4ccccn4)C3)c(N)c2c1C | 81% | 124 nM | – |
| Cc1nnc2sc(C(=O)NC3CN(c4ccc(F)cc4F)C3)c(N)c2c1C | 94% | 37 nM | – |

| SMILES | %max [1] | EC50 [2] | other results |
| --- | --- | --- | --- |
| Cc1nnc2sc(C(=O)NC3CN(c4ccccc4)C3)c(N)c2c1C | 85% | 25 nM | %max [11]: 58%; clearance [4]: 45 mL/min/kg; Kp [3]: 0.57; EC50 [6]: 1780 nM; K(p,uu,brain) [19]: 0.73 |
| Cc1nnc2sc(C(=O)NC3CN(C(=O)Nc4ccccc4)C3)c(N)c2c1C | 89% | 217 nM | – |
| Cc1nnc2sc(C(=O)NC3CN(c4ccc(F)cc4)C3)c(N)c2c1C | 77% | 282 nM | – |
| Cc1nnc2sc(C(=O)NC3CN(c4nc5ccccc5s4)C3)c(N)c2c1C | 87% | 439 nM | – |
| Cc1nnc2sc(C(=O)NC3CN(C(=O)OCc4ccccc4)C3)c(N)c2c1C | 81% | 30 nM | – |
| Cc1nnc2sc(C(=O)NC3CN(c4cc(F)nc(F)c4)C3)c(N)c2c1C | 84% | 11 nM | – |
| COc1ccc(N2CC(NC(=O)c3sc4nnc(C)c(C)c4c3N)C2)cc1 | 81% | 1290 nM | – |
| COc1cc(N2CC(NC(=O)c3sc4nnc(C)c(C)c4c3N)C2)ccn1 | 86% | 51 nM | Drug metabolism [8]: Metabolite_Detected |
| Cc1cccc(OC(=O)N2CC(NC(=O)c3sc4nnc(C)c(C)c4c3N)C2)c1 | 85% | 67 nM | – |
| Cc1nnc2sc(C(=O)NC3CN(c4ccccc4F)C3)c(N)c2c1C | 82% | 28 nM | – |
| COc1cccc(N2CC(NC(=O)c3sc4nnc(C)c(C)c4c3N)C2)c1 | 77% | 141 nM and 132 nM | – |
| Cc1nnc2sc(C(=O)NC3CN(S(=O)(=O)c4ccccc4)C3)c(N)c2c1C | 70% | 268 nM and 263 nM | – |
| Cc1nnc2sc(C(=O)NC3CN(C(=O)c4ccccn4)C3)c(N)c2c1C | 91% | 564 nM | – |
| Cc1nnc2sc(C(=O)NC3CN(c4ccncn4)C3)c(N)c2c1C | 83% | 38 nM | Kp at 0.25 h [3]: < 0.05 |
| Cc1nnc2sc(C(=O)NC3CN(c4nc5cccnc5s4)C3)c(N)c2c1C | 81% | 106 nM | Activity [5]: 16%; Kp [3]: 0.17; EC50 [6]: 220 nM; K(p,uu,brain) [19]: 1.3 |
| Cc1nnc2sc(C(=O)NC3CN(C(=O)c4ccccc4)C3)c(N)c2c1C | 85% | 773 nM | – |
| Cc1nnc2sc(C(=O)NC3CN(c4nc5ccccc5o4)C3)c(N)c2c1C | 89% | 419 nM | – |
